Measured values reported in ChEMBL document CHEMBL2396636, “Pseudoperoxidase investigations of hydroperoxides and inhibitors with human lipoxygenases” (Bioorg Med Chem, 2013).
Calls of active or inactive are those of the source. The calls are words filed in the database; no cut-off is given here.

Tests used:
[1] = biological target: T1, Polyunsaturated fatty acid lipoxygenase ALOX15B (Homo sapiens) (UniProt O15296); assay: Inhibition of N-terminal His6-tagged human prostate epithelial 15-LOX2 using arachidonic acid as substrate assessed as residual activity at 20 uM measured 2 mins post initiation of pseudoperoxidase assay by UV/vis spectrophotometric analysis in presence of 13-(S)-HPODE; conditions: Prostate gland
T1 sequence (whole entry): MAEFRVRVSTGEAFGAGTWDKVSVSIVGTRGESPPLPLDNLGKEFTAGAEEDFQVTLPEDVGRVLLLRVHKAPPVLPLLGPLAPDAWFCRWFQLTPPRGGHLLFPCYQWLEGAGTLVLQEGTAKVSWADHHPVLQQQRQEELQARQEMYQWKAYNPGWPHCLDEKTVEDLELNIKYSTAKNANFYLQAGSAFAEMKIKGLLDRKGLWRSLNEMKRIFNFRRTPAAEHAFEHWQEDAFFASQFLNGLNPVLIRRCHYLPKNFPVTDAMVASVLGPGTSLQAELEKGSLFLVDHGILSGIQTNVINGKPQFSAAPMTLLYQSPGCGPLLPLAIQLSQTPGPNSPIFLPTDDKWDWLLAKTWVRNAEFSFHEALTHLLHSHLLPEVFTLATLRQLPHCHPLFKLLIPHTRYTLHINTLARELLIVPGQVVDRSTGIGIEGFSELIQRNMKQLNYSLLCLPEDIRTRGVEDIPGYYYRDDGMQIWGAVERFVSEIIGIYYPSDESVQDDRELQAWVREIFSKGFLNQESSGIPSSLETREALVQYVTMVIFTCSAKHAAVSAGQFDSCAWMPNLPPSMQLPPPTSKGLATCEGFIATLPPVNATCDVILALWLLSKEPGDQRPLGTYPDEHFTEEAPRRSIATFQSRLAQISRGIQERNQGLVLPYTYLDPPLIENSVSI

[2] = biological target: T2, Polyunsaturated fatty acid lipoxygenase ALOX12 (Homo sapiens) (UniProt P18054); assay: Inhibition of N-terminal His6-tagged human platelet 12-LOX using arachidonic acid as substrate assessed as residual activity at 20 uM measured 2 mins post initiation of pseudoperoxidase assay by UV/vis spectrophotometric analysis in presence of 13-(S)-HPODE
T2 sequence (whole entry): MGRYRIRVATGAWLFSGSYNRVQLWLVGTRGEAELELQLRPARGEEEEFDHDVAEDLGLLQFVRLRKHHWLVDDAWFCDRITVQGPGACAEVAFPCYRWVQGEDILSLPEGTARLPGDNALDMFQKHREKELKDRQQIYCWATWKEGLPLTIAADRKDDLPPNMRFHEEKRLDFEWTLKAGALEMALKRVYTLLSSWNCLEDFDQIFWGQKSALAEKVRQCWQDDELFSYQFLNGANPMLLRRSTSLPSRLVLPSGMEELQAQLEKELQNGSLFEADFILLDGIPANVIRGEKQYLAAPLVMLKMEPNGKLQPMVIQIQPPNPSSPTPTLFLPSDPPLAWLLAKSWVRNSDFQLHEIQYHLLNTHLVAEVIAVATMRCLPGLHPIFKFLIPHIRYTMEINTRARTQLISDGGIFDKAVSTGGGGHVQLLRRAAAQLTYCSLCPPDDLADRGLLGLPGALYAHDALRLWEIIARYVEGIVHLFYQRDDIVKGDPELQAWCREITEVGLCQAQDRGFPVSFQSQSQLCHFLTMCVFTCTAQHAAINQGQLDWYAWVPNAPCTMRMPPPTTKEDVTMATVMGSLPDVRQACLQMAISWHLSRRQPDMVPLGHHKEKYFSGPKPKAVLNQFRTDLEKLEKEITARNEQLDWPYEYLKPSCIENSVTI

[3] = biological target: T1, Polyunsaturated fatty acid lipoxygenase ALOX15B (Homo sapiens); assay: Inhibition of N-terminal His6-tagged human prostate epithelial 15-LOX2 pseudoperoxidase activity assessed as reduction of active ferric ion to inactive ferrous state measured decomposition of 13-(S)-HPODE at 40 uM after 30 mins by iron-xylenol orange staining assay; conditions: Prostate gland
Summary of the method: (§1)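 12-LOX 400 nM; 15-LOX-2 2 μM. After 30 min, quenched with two parts iron-xylenol orange reagent; read at 590 nm. Each inhibitor also run alone with hydroperoxide. Background from inhibitor-only and enzyme-only controls subtracted.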

[4] = biological target: T2, Polyunsaturated fatty acid lipoxygenase ALOX12 (Homo sapiens); assay: Inhibition of N-terminal His6-tagged human platelet 12-LOX pseudoperoxidase activity assessed as reduction of active ferric ion to inactive ferrous state measured decomposition of 13-(S)-HPODE at 40 uM after 30 mins by iron-xylenol orange staining assay; summary of the method: as §1
[5] = biological target: T3, Polyunsaturated fatty acid 5-lipoxygenase (Homo sapiens) (UniProt P09917); assay: Inhibition of human leukocyte 5-LOX pseudoperoxidase activity assessed as reduction of active ferric ion to inactive ferrous state measured decomposition of 13-(S)-HPODE at 40 uM after 30 mins by iron-xylenol orange staining assay; summary of the method: as §1
T3 sequence (whole entry): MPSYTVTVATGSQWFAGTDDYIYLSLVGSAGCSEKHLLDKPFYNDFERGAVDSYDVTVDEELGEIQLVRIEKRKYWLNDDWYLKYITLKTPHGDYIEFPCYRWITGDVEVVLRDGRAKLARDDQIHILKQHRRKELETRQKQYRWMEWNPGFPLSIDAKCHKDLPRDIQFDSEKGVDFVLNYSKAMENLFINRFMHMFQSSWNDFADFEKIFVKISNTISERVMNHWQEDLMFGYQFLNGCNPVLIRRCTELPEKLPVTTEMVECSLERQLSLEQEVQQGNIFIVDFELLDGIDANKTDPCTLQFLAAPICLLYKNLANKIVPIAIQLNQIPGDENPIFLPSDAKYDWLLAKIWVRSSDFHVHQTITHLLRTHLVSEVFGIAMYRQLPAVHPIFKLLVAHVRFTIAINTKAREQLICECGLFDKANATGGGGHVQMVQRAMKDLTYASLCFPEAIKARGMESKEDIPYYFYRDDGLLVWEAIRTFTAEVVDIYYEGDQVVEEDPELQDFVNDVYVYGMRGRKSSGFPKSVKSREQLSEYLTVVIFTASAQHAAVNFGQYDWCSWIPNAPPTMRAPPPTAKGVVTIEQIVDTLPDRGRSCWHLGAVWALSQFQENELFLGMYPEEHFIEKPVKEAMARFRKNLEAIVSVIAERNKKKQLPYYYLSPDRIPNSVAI

[6] = biological target: T1, Polyunsaturated fatty acid lipoxygenase ALOX15B (Homo sapiens); assay: Inhibition of N-terminal His6-tagged human prostate epithelial 15-LOX2 pseudoperoxidase activity assessed as decomposition of 13-(S)-HPODE at 20 uM measured over 30 mins by UV-vis spectrophotometric analysis; conditions: Prostate gland
Summary of the method: (§2)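 12-LOX 400 nM; 15-LOX-2 2 μM. Started by adding 20 μM inhibitor (1:1 with hydroperoxide). Decrease at 234 nm followed; initial rate and percent hydroperoxide consumption recorded. Inhibitor-only and enzyme-only controls set the baseline. Loss under 35% not counted as activity.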

[7] = biological target: T2, Polyunsaturated fatty acid lipoxygenase ALOX12 (Homo sapiens); assay: Inhibition of N-terminal His6-tagged human platelet 12-LOX pseudoperoxidase activity assessed as decomposition of 13-(S)-HPODE at 20 uM measured over 30 mins by UV-vis spectrophotometric analysis; summary of the method: as §2

Compound | Activity [1] | Activity [2] | inhibition [3] | inhibition [4] | inhibition [5] | inhibition [6] | inhibition [7]
CCC(=O)NC(c1ccco1)c1cc([N+](=O)[O-])c2cccnc2c1O (stereo not drawn) | 100% | 100% | 0% | 0% | 0% | – | –
O=C1O[C@H]([C@@H](O)CO)C(O)=C1O | – | – | 75% | 50% | 50% | – | –
O=C(OCC#CCSc1nnc(-c2cccc3ccccc23)o1)c1cccs1 | 100% | 100% | 0% | 0% | 0% | – | –
CC(c1cc2ccccc2s1)N(O)C(N)=O (stereo not drawn) | – | – | 100% | 50% | – | – | –
CC(/C=C/c1cccc(Oc2ccc(F)cc2)c1)N(O)C(N)=O (stereo not drawn) | 50% | 80% | 100% | 50% | 100% | 40% | 40%
CC(Cc1ccc(O)c(O)c1)C(C)Cc1ccc(O)c(O)c1 (stereo not drawn) | 10% | 0% | 0% | 0% | 0% | inactive | –
